Measured values as given in ChEMBL document CHEMBL1155938, “Design, synthesis and biological evaluation of new tryptamine and tetrahydro-beta-carboline-based selective inhibitors of CDK4” (Bioorg Med Chem, 2008).

What was measured:
[1] = biological target: Cyclin-dependent kinase 4/cyclin D1 (Homo sapiens, UniProt P11802); experiment: Inhibition of human CDK4/GST-cyclin D1 expressed in Sf9 cells assessed as retinoblastoma GST-RB152 phosphorylation
In short: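 CDK4 with GST-cyclin D1 was co-expressed in Sf-9, purified on glutathione-agarose and dialysed. The substrate was GST-RB152, expressed in E. coli BL21(DE3)pLysS (4 mM IPTG, 4 h, 37 °C). The buffer was 40 mM Tris pH 7.5, 20 mM MgCl₂, 0.1 mg/mL BSA plus inhibitors and DTT. 200 ng enzyme ran 30 min at 30 °C. Kinase-Glo luminescence (ATP depletion) gave IC50.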

[2] = biological target: Cyclin-dependent kinase 2 (Homo sapiens, UniProt P24941); experiment: Inhibition of human CDK2/GST-cyclin A expressed in Sf9 cells assessed as histone phosphorylation
In short: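 Sf-9 co-expressed CDK2 with GST-cyclin A, purified on glutathione-agarose and dialysed. Histone H1 was the substrate, in 40 mM Tris pH 7.5, 20 mM MgCl₂, 0.1 mg/mL BSA with phosphatase/protease inhibitors and DTT. Compounds came from 10 mM DMSO stock, serially diluted. 200 ng enzyme was incubated 30 min at 30 °C. ATP depletion was read by Kinase-Glo luminescence, and IC50 derived.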

Chain of Cyclin-dependent kinase 4/cyclin D1 (P11802 whole entry): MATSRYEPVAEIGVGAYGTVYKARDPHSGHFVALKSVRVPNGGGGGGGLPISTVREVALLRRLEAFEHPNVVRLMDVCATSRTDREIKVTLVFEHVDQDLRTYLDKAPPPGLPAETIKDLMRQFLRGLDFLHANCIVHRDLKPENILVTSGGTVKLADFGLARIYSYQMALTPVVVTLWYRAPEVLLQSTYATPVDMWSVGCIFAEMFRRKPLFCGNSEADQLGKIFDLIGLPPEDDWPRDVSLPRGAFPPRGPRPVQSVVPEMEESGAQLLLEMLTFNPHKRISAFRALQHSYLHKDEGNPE
Chain of Cyclin-dependent kinase 4/cyclin D1 (P24385 whole entry, further chain): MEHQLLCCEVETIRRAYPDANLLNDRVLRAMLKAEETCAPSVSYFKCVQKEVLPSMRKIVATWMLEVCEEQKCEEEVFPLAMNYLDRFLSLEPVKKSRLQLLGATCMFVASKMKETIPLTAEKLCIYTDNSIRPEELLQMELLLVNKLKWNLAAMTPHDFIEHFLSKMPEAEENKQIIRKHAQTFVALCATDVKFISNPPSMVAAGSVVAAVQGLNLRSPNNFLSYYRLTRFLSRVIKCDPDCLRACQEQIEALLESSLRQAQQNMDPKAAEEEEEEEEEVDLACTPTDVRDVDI

In the case of `O=C(c1cccc(-c2ccccc2F)c1)N1CCc2c([nH]c3ccccc23)C1`, the IC50 [1] is reported as 18 µM and the IC50 [2] is reported as 335 µM.
For `O=C(c1ccc(-c2ccc(F)cc2)cc1)N1CCc2c([nH]c3ccccc23)C1`, the IC50 [1] was 12 µM and the IC50 [2] was 438 µM.
`Cc1ccc(-c2ccc(C(=O)N3CCc4c([nH]c5ccccc45)C3)cc2)cc1` was tested, and the IC50 [1] was 9 µM and the IC50 [2] was 736 µM.
Compound `COc1ccccc1-c1ccc(C(=O)N2CCc3c([nH]c4ccccc34)C2)cc1` has an IC50 [1] of 22 µM and an IC50 [2] of 321 µM.
Work on `CN(CCc1c[nH]c2ccccc12)C(=O)c1ccc(-c2ccccc2)cc1` yielded an IC50 [1] of 6 µM.
`O=C(c1ccc(-c2ccccc2F)cc1)N1CCc2c([nH]c3ccccc23)C1` showed an IC50 [1] of 17 µM and an IC50 [2] of 310 µM.
`O=C(NCCc1c[nH]c2ccccc12)c1cccc(-c2cccnc2)c1` was tested, and the IC50 [1] was 30 µM and the IC50 [2] was 150 µM.
`O=C(c1ccccc1-c1cccc(F)c1)N1CCc2c([nH]c3ccccc23)C1` was tested, and the IC50 [1] was 35 µM and the IC50 [2] was 480 µM.
`COc1cccc(-c2ccccc2C(=O)NCCc2c[nH]c3ccccc23)c1` showed an IC50 [1] of 53 µM and an IC50 [2] of 926 µM.
For `O=C(NCCc1c[nH]c2ccccc12)c1ccc(-c2ccc(F)cc2)cc1`, the IC50 [1] was 15 µM and the IC50 [2] was 764 µM.
`Cc1ccccc1-c1ccc(C(=O)N2CCc3c([nH]c4ccccc34)C2)cc1` showed an IC50 [1] of 32 µM and an IC50 [2] of 340 µM.
For `O=C(c1ccccc1-c1ccc(F)cc1)N1CCc2c([nH]c3ccccc23)C1`, the IC50 [1] was 23 µM and the IC50 [2] was 357 µM.
For `CN(CCc1c[nH]c2ccccc12)C(=O)c1ccc(-c2ccc(C(C)(C)C)cc2)cc1`, the IC50 [1] was 11.2 µM and the IC50 [2] was 745 µM.
In the case of `Cc1cccc(-c2cccc(C(=O)N3CCc4c([nH]c5ccccc45)C3)c2)c1`, the IC50 [1] is reported as 11 µM and the IC50 [2] is reported as 465 µM.
Work on `O=C(NCCc1c[nH]c2ccccc12)c1ccccc1-c1cccc(F)c1` yielded an IC50 [1] of 20 µM and an IC50 [2] of 417 µM.
Compound `Cc1ccccc1-c1cccc(C(=O)N2CCc3c([nH]c4ccccc34)C2)c1` has an IC50 [1] of 75 µM and an IC50 [2] of 665 µM.
`COc1ccccc1-c1cccc(C(=O)N2CCc3c([nH]c4ccccc34)C2)c1` showed an IC50 [1] of 79 µM and an IC50 [2] of 1110 µM.
`Cc1cccc(-c2ccc(C(=O)N3CCc4c([nH]c5ccccc45)C3)cc2)c1` gave an IC50 [1] of 25 µM and an IC50 [2] of 405 µM.
Work on `CN(CCc1c[nH]c2ccccc12)C(=O)c1ccc(-c2ccc(F)cc2)cc1` yielded an IC50 [1] of 21 µM and an IC50 [2] of 875 µM.
`O=C(c1cccc(-c2cccc(F)c2)c1)N1CCc2c([nH]c3ccccc23)C1` gave an IC50 [1] of 27 µM and an IC50 [2] of 611 µM.
For `O=C(NCCc1c[nH]c2ccccc12)c1ccc(-c2ccccc2)cc1`, the IC50 [1] was 16 µM and the IC50 [2] was 855 µM.
With `CC(C)(C)c1ccc(-c2ccccc2C(=O)NCCc2c[nH]c3ccccc23)cc1` the IC50 [1] was 38 µM and the IC50 [2] was 262 µM.
In the case of `O=C(c1ccccc1-c1cccnc1)N1CCc2c([nH]c3ccccc23)C1`, the IC50 [1] is reported as 36 µM and the IC50 [2] is reported as 312 µM.
With `Cc1ccc(-c2ccc(C(=O)N(C)CCc3c[nH]c4ccccc34)cc2)cc1` the IC50 [1] was 24 µM and the IC50 [2] was 70 µM.
`O=C(c1ccccc1-c1ccncc1)N1CCc2c([nH]c3ccccc23)C1` showed an IC50 [1] of 39 µM and an IC50 [2] of 354 µM.
With `O=C(c1ccccc1-c1ccccc1F)N1CCc2c([nH]c3ccccc23)C1` the IC50 [1] was 19 µM and the IC50 [2] was 434 µM.
Compound `COc1cccc(-c2cccc(C(=O)N3CCc4c([nH]c5ccccc45)C3)c2)c1` has an IC50 [1] of 33 µM and an IC50 [2] of 362 µM.
`COc1cccc(-c2ccc(C(=O)N3CCc4c([nH]c5ccccc45)C3)cc2)c1` showed an IC50 [1] of 28 µM and an IC50 [2] of 424 µM.
For `O=C(c1ccc(-c2cccc(F)c2)cc1)N1CCc2c([nH]c3ccccc23)C1`, the IC50 [1] was 21 µM and the IC50 [2] was 296 µM.
`O=C1c2ccccc2-[n+]2ccc3c([nH]c4ccccc43)c21` [FASCAPLYSIN CHLORIDE] gave an IC50 [1] of 0.55 µM and an IC50 [2] of 500 µM.
Work on `O=C(c1cccc(-c2ccc(F)cc2)c1)N1CCc2c([nH]c3ccccc23)C1` yielded an IC50 [1] of 25 µM and an IC50 [2] of 318 µM.
`Cc1cccc(-c2ccccc2C(=O)N2CCc3c([nH]c4ccccc34)C2)c1` gave an IC50 [1] of 26 µM and an IC50 [2] of 386 µM.
In the case of `COc1ccc(-c2ccccc2C(=O)NCCc2c[nH]c3ccccc23)cc1`, the IC50 [1] is reported as 79 µM and the IC50 [2] is reported as 921 µM.
`O=C(NCCc1c[nH]c2ccccc12)c1cccc(-c2ccccc2)c1` showed an IC50 [1] of 86 µM and an IC50 [2] of 1000 µM.
`Cc1ccc(-c2cccc(C(=O)N3CCc4c([nH]c5ccccc45)C3)c2)cc1` showed an IC50 [1] of 24 µM and an IC50 [2] of 466 µM.
Work on `CN(CCc1c[nH]c2ccccc12)C(=O)c1ccc(-c2ccc(-c3ccccc3)cc2)cc1` yielded an IC50 [1] of 35 µM and an IC50 [2] of 91 µM.
For `O=C(NCCc1c[nH]c2ccccc12)c1ccccc1-c1ccc(F)cc1`, the IC50 [1] was 38 µM and the IC50 [2] was 1220 µM.
Compound `CN(CCc1c[nH]c2ccccc12)C(=O)c1ccc(-c2ccncc2)cc1` has an IC50 [1] of 26 µM and an IC50 [2] of 92 µM.
`COc1ccccc1-c1ccccc1C(=O)NCCc1c[nH]c2ccccc12` was tested, and the IC50 [1] was 26 µM and the IC50 [2] was 375 µM.
`COc1ccc(-c2ccc(C(=O)N(C)CCc3c[nH]c4ccccc34)cc2)cc1` showed an IC50 [1] of 49 µM and an IC50 [2] of 289 µM.
`CC(C)(C)c1ccc(-c2ccc(C(=O)NCCc3c[nH]c4ccccc34)cc2)cc1` showed an IC50 [1] of 9.2 µM and an IC50 [2] of 790 µM.
`Cc1ccc(-c2ccc(C(=O)NCCc3c[nH]c4ccccc34)cc2)cc1` showed an IC50 [1] of 18 µM and an IC50 [2] of 816 µM.
`COc1ccc(-c2ccc(C(=O)NCCc3c[nH]c4ccccc34)cc2)cc1` gave an IC50 [1] of 48 µM and an IC50 [2] of 1090 µM.
Compound `Cc1cccc(-c2ccccc2C(=O)NCCc2c[nH]c3ccccc23)c1` has an IC50 [1] of 15 µM and an IC50 [2] of 406 µM.
